Reference: ChEMBL document CHEMBL2169744, “Discovery and optimization of potent and selective imidazopyridine and imidazopyridazine mTOR inhibitors” (Bioorg Med Chem Lett, 2012)
Converted amounts (≈) assume the structure as drawn.

What was measured:
[1] = Volume of distribution at steady state in rat at 0.5 mg/kg, iv; type: ADME, organism-based; set-up: dose 0.5 mg/kg, route intravenous; settings: in vivo, read-out: Vdss
[2] = (§1) AUC in rat at 0.5 mg/kg, iv; type: ADME, organism-based, Plasma; set-up: dose 0.5 mg/kg, route intravenous; settings: plasma
[3] = Half life in rat at 0.5 mg/kg, iv; type: ADME, organism-based; set-up: dose 0.5 mg/kg, route intravenous; settings: in vivo
[4] = molecular target: Phosphatidylinositol 4,5-bisphosphate 3-kinase catalytic subunit alpha isoform (Homo sapiens, UniProt P42336); assay: Inhibition of PI3Kalpha by AlphaScreen assay
Sequence of Phosphatidylinositol 4,5-bisphosphate 3-kinase catalytic subunit alpha isoform (P42336 whole entry, canonical isoform): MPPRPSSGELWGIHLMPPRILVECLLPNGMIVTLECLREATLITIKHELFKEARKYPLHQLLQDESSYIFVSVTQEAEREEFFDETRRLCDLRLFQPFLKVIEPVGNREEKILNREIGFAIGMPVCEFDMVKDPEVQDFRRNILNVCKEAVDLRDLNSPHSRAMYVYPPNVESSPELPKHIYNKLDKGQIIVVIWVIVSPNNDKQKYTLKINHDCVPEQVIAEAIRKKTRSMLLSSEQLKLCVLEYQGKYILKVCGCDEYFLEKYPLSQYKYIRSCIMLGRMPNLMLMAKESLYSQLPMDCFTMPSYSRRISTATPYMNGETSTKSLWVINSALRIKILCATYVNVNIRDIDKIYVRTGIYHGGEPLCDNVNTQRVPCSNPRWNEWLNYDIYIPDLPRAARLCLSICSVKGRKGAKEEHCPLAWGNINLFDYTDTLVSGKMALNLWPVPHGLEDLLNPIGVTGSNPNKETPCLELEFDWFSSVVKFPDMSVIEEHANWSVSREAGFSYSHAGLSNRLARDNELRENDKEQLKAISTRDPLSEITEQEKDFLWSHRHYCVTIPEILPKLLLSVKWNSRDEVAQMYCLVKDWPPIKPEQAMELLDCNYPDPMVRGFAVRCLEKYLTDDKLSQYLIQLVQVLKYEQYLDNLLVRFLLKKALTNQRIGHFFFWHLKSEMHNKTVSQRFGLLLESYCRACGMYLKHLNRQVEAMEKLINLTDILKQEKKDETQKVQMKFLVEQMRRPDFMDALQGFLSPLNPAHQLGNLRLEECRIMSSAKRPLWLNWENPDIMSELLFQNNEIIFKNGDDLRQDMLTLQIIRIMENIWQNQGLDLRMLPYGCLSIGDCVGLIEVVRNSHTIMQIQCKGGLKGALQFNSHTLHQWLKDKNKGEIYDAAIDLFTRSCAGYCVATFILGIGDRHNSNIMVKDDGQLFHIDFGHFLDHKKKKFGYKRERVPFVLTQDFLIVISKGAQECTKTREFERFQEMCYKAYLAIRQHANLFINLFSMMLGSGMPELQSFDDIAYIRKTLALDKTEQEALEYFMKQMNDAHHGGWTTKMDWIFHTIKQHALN

[5] = Oral bioavailability in rat at 5 mg/kg; type: ADME, organism-based; settings: in vivo
Outline: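 Rat oral PK at 5.0 mpk in 1% Tween 80, 2% HPMC, 97% H2O, pH 2.2 (methanesulfonic acid).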

[6] = Plasma protein binding in rat at 5 mg/kg, po; type: ADME, organism-based; set-up: dose 5 mg/kg, route oral; settings: read-out: PPB (converted)
[7] = Solubility of the compound in simulated intestinal fluid; type: physicochemical
[8] = (§2) Clearance in rat at 0.5 mg/kg, iv; type: ADME, organism-based; set-up: dose 0.5 mg/kg, route intravenous; settings: in vivo
[9] = Inhibition of mTORC1-mediated 4EBP1-phosphorylation in human U87 cells; type: cell-based, U-87MG ATCC
[10] = molecular target: Serine/threonine-protein kinase mTOR (Homo sapiens, UniProt P42345); assay: Inhibition of mTOR by LanthaScreen assay
Rattus norvegicus [11] = organism: Rattus norvegicus; assay: Unbound clearance in rat; type: ADME, organism-based; settings: in vivo
[12] = Clearance in rat at 1 mg/kg, iv; type: ADME, organism-based; set-up: dose 1 mg/kg, route intravenous; settings: in vivo
[13] = Inhibition of mTORC2-mediated AKT Ser473-phosphorylation in human U87 cells; type: cell-based, U-87MG ATCC; settings: U-87 MG
Outline: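 Cell assay in U87 cells measuring pAKT (S473), n ≥ 2.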

[14] = Oral bioavailability in rat at 4 mg/kg; type: ADME, organism-based; settings: in vivo
[15] = Efflux ratio of apparent permeability from basal to apical to apical to basal side of pig LLC-PK1 cells; type: ADME, cell-based, Sus scrofa
[16] = Oral bioavailability in rat at 1 mg/kg; type: ADME, organism-based; settings: in vivo
[17] = Apparent permeability from apical to basal side of pig LLC-PK1 cells; type: ADME, cell-based, Sus scrofa
[18] = Inhibition of mTORC1-mediated pS6 Ser240/244-phosphorylation in human U87MG cells; type: cell-based, U-87MG ATCC; settings: U-87 MG
Outline: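 Cell assay in U87MG cells measuring phosphorylation of the mTOR substrate S6 (S240/244), n ≥ 2.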

[19] = Apparent permeability from basal to apical side of pig LLC-PK1 cells; type: ADME, cell-based, Sus scrofa
[20] = Solubility of the compound in 0.01 N HCl; type: physicochemical; settings: buffer
[21] = Solubility of the compound in phosphate buffered saline; type: physicochemical
[22] = Oral bioavailability in rat at 2 mg/kg; type: ADME, organism-based; settings: in vivo
[23] = Clearance in rat at 0.3 mg/kg, iv; type: ADME, organism-based; set-up: dose 0.3 mg/kg, route intravenous; settings: in vivo
Outline: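 Rat IV pharmacokinetics at 0.3 mpk, formulation 100% DMSO.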

Rattus norvegicus [24] = assay: as §1; type: ADME, organism-based, Plasma; set-up: dose 0.5 mg/kg, route intravenous; settings: in vivo
Rattus norvegicus [25] = assay: as §2; type: ADME, organism-based; set-up: dose 0.5 mg/kg, route intravenous; settings: in vivo
[26] = Homo sapiens, U-87 MG, read-out: IC50

SMILES | Vd [1] [L/kg] | half-life [3] [min] | IC50 [4] [nM] | solubility [7] [µg/mL] | clearance [8] [mL/min/kg] | IC50 [9, 26] [nM] | IC50 [10] [nM] | clearance [12] [mL/min/kg] | IC50 [13] [nM] | further results
CC(=O)Nc1cc(-c2c(Nc3cc[nH]n3)nc3cccnn23)nc(C)n1 | 6.3 | 49.2 | 47 | 200 (≈ 572 µM) | 43.3 | 45 | 3 |  |  | AUC [2]: 0.6 µM·h; bioavailability [5]: 46%; fraction unbound [6]: 0.056
Cc1nc(Nc2cnn(C3CCOC3)c2)cc(-c2c(Nc3ccn[nH]3)nc3cccnn23)n1 (stereo not drawn) | 3.2 | 21.6 | 105 | > 200 | 100 | 146 | 36 |  |  | 
CNc1cc(-c2c(Nc3cc[nH]n3)nc3cccnn23)nc(C)n1 | 1.3 | 15.6 | 1140 | 7 (≈ 21.8 µM) | 80 | 706 | 63 |  |  | bioavailability [5]: 29%
CC(=O)Nc1cc(-c2c(Nc3ccn(C)n3)nc3ccc(-c4cnco4)cn23)nc(C)n1 | 4.1 | 42 | 3170 |  | 117 | 347 | 20 |  |  | AUC [2]: 0.2 µM·h; bioavailability [5]: 3%
Cc1nc(N)cc(-c2c(Nc3cc[nH]n3)nc3cccnn23)n1 | 2 | 51 | 763 | 150 (≈ 488 µM) | 38.3 | 210 | 13 |  |  | AUC [2]: 1 µM·h; bioavailability [5]: 100%; fraction unbound [6]: 0.088; CL free (Rattus norvegicus [11]): 435 mL/min/kg
Cc1nc(N)nc(-c2c(Nc3cc[nH]n3)nc3ccc(-c4cccnc4C)cn23)n1 |  |  | 120 |  |  | 41 | 3 | 33.3 | 10 | 
Cc1cc(-c2ccc3nc(Nc4cc[nH]n4)c(-c4nc(C)nc(N)n4)n3c2)ccn1 |  |  | 239 |  |  | 222 | 4 | 33.3 | 23 | 
Cc1nc(N)nc(-c2c(Nc3ccn(C)n3)nc3ccc(-c4cncnc4)cn23)n1 | 1 | 15.6 | 635 | 1 (≈ 2.5 µM) | 41.7 |  | 76 |  |  | IC50 ([9]; u-87mg atcc): Not Active
Cc1nccc(-c2c(Nc3ccn[nH]3)nc3cccnn23)n1 | 0.62 | 13.8 | 3020 | 14 (≈ 47.9 µM) | 31.7 | 2170 | 141 |  |  | 
CC(=O)Nc1cc(-c2c(Nc3cc[nH]n3)nc3ccccn23)nc(C)n1 | 1.2 | 31.2 | 112 |  | 38.3 | 60 | 9 |  |  | AUC [2]: 0.6 µM·h
COc1ncccc1-c1ccc2nc(Nc3ccn[nH]3)c(-c3nc(C)nc(N)n3)n2c1 |  |  | 268 |  |  | 510 | 39 | 33.3 | 138 | 
Cc1nc(Nc2ccc(N3CCOCC3)nn2)cc(-c2c(Nc3ccn[nH]3)nc3cccnn23)n1 | 3.9 | 95.4 | 256 | 98 (≈ 208 µM) | 41.7 | 309 | 35 |  |  | bioavailability [14]: 7%
COc1cnnc(Nc2cc(-c3c(Nc4cc[nH]n4)nc4cccnn34)nc(C)n2)c1 | 9.1 | 70.8 | 54 | 175 (≈ 421 µM) | 103 | 85 | 3 |  |  | 
Cc1nc(N)nc(-c2c(Nc3cc[nH]n3)nc3ccc(-c4cccnc4)cn23)n1 |  |  | 119 |  |  | 101 | 3 | 33.3 | 12 | 
Cc1nc(N)nc(-c2c(Nc3cc[nH]n3)nc3ccc(-c4ccccc4C)cn23)n1 |  |  | 393 |  |  | 652 | 21 | 33.3 | 54 | 
Cc1nc(Nc2cccnn2)cc(-c2c(Nc3ccn[nH]3)nc3cccnn23)n1 |  |  | 173 |  |  | 276 | 24 |  |  | 
Cc1nc(N)nc(-c2c(Nc3ccn[nH]3)nc3ccc(-c4cncnc4C)cn23)n1 |  |  | 68 |  |  | 57 | 3 | 33.3 | 6 | 

SMILES | Vd [1] [L/kg] | half-life [3] [min] | IC50 [4] [nM] | solubility [7] [µg/mL] | clearance [8] [mL/min/kg] | IC50 [9, 26] [nM] | IC50 [10] [nM] | clearance [12] [mL/min/kg] | IC50 [13] [nM] | further results
Cc1cc(-c2ccc3nc(Nc4cc[nH]n4)c(-c4nc(C)nc(N)n4)n3c2)on1 |  |  | 177 |  |  | 72 | 3 | 33.3 | 7 | 
Cc1nc(N)nc(-n2c(Nc3ccn[nH]3)nc3ccccc32)n1 |  |  |  | 8.4 (≈ 27.3 µM) |  |  | 23 |  |  | efflux ratio [15]: 1.7; bioavailability [16]: 6%; Papp A→B [17]: 20.3 ×10⁻⁶ cm/s; IC50 [18]: 166 nM; Papp B→A [19]: 35.4 ×10⁻⁶ cm/s; solubility [20]: 3.7 µg/mL (≈ 12 µM); solubility [21]: 8.4 µg/mL (≈ 27.3 µM)
Cc1nc(N)nc(-c2c(Nc3cc[nH]n3)nc3ccc(-c4cnccc4C)cn23)n1 |  |  | 73 |  |  | 49 | 2 | 33.3 | 13 | 
Cc1nc(Nc2cnccn2)cc(-c2c(Nc3ccn[nH]3)nc3cccnn23)n1 | 2.5 | 25.2 | 122 |  | 96.7 | 66 | 6 |  |  | 
CC(=O)Nc1cc(-c2c(Nc3ccn(C)n3)nc3ccccn23)nc(C)n1 | 0.6 | 39.6 | 4580 |  | 10 | 940 | 67 |  |  | AUC [2]: 2.3 µM·h; bioavailability [5]: 4%; fraction unbound [6]: 0.056; CL free (Rattus norvegicus [11]): 180 mL/min/kg
Cc1nc(N)nc(-c2c(Nc3ccn[nH]3)nc3ccc(-c4cccc(F)c4)cn23)n1 |  |  | 654 |  |  | 912 | 27 | 33.3 | 73 | 
Cc1nc(Nc2cccnc2)cc(-c2c(Nc3ccn[nH]3)nc3cccnn23)n1 |  |  | 1140 | 1 (≈ 2.6 µM) |  | 6390 | 147 |  |  | 
Cc1nc(N)cc(-c2c(Nc3cc[nH]n3)nc3ccccn23)n1 | 1.2 | 15 | 5840 | 162 (≈ 529 µM) |  | 507 | 65 |  |  | bioavailability [22]: 2%; CL free (Rattus norvegicus [11]): 515 mL/min/kg; clearance [23]: 68.3 mL/min/kg
Cc1nc(N)nc(-c2c(Nc3ccn[nH]3)nc3ccc(-c4cnn(C5CC5)c4)cn23)n1 |  |  | 144 |  |  | 58 | 2 | 33.3 | 8 | 
Cc1nc(N)nc(-c2c(Nc3ccn[nH]3)nc3ccc(-c4cncn4C)cn23)n1 |  |  | 463 |  |  | 276 | 5 | 33.3 | 23 | 
Cc1nc(N)nc(-c2c(Nc3cc[nH]n3)nc3ccc(-c4ccccc4F)cn23)n1 |  |  | 648 |  |  | 67 | 15 | 33.3 | 64 | 
CC(=O)Nc1cc(-c2c(Nc3ccn(C)n3)nc3ccc(-c4cccnc4C)cn23)nc(C)n1 | 1.7 | 168 | 4290 |  |  | 230 | 15 |  |  | AUC (Rattus norvegicus [24]): 7.6 µM·h; bioavailability [5]: 38%; fraction unbound [6]: 0.025; CL (Rattus norvegicus [25]): 10 mL/min/kg
CC(=O)Nc1cc(-c2c(Nc3ccn(C)n3)nc3cccnn23)nc(C)n1 | 0.8 | 23.4 | 1660 |  | 18.3 | 1230 | 55 |  |  | AUC [2]: 1.3 µM·h; bioavailability [5]: 34%; fraction unbound [6]: 0.033; CL free (Rattus norvegicus [11]): 555 mL/min/kg
Cc1nc(N)nc(-c2c(Nc3cc[nH]n3)nc3ccc(-c4cncnc4)cn23)n1 |  |  | 85 |  |  | 93 | 2 | 33.3 | 5 | 
CC(=O)Nc1cc(-c2c(Nc3ccn(C)n3)nc3ccc(-c4cnn(C(C)C)c4)cn23)nc(C)n1 | 2.1 | 258 | > 125000 |  | 8.33 | 694 | 16 |  |  | AUC [2]: 1.8 µM·h; bioavailability [5]: 8%; fraction unbound [6]: 0.004
Cc1nc(N)nc(-c2c(Nc3cc[nH]n3)nc3ccc(-c4ccncc4)cn23)n1 |  |  | 306 |  |  | 326 | 6 | 33.3 | 26 | 
CC(=O)Nc1cccc(-c2ccc3nc(Nc4cc[nH]n4)c(-c4nc(C)nc(N)n4)n3c2)c1 |  |  | 96 |  |  | 115 |  | 33.3 | 29 | 
